Assay results as given in ChEMBL document CHEMBL2407032, “Structural modification of pantothenamides counteracts degradation by pantetheinase and improves antiplasmodial activity” (ACS Med Chem Lett, 2013).

What was measured:
[1] = test system: Plasmodium falciparum; assay: Antiplasmodial activity against intraerythrocytic Plasmodium falciparum 3D7 infected in human erythrocytes in heat treated RPMI-1640 culture medium assessed as parasite growth inhibition after 96 hrs by microscopic analysis; assay type: functional, organism-based; details: 3D7, 96 h
Summary of the method: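 3D7 ring-stage-initiated cultures in erythrocytes, grown 96 h in aged Albumax-complete RPMI. The medium was heat-treated for a prolonged time to reduce pantetheinase activity and held 1 μM pantothenic acid. IC50 from concentration-response. Mean ± SEM (or range/2) of at least two independent experiments, each in triplicate.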

[2] = test system: Plasmodium falciparum; assay: Antiplasmodial activity against intraerythrocytic Plasmodium falciparum 3D7 infected in human erythrocytes in fresh RPMI-1640 culture medium assessed as parasite growth inhibition after 96 hrs by microscopic analysis; assay type: functional, organism-based; details: 3D7, 96 h
Summary of the method: (§1)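 3D7 parasites in erythrocytes, started mostly at ring stage, grown 96 h in freshly prepared Albumax-complete RPMI (pantetheinase active) with 1 μM pantothenic acid. IC50 from concentration-response. Mean ± SEM (or range/2) of at least two independent experiments, each in triplicate.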

[3] = test system: pantetheinase; assay: Drug metabolism of the compound assessed as compound hydrolysis at 200 uM after 10 mins by fluorescence assay in presence of recombinant human pantetheinase; assay type: physicochemical; details: read-out: Drug metabolism
[4] = test system: Jurkat; assay: Cytotoxicity against human Jurkat cells after 96 hrs by SYBR green assay in presence of pantothenic acid; assay type: cell-based
Summary of the method: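 Human leukemic T-cell line grown 96 h in medium with 1 μM pantothenic acid. IC50 from concentration-response profiles. Means ± SEM of three independent experiments performed in triplicate.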

[5] = Selectivity index, ratio of IC50 for human Jurkat cells to IC50 for intraerythrocytic Plasmodium falciparum 3D7 infected in human erythrocytes in fresh RPMI-1640 culture medium; assay type: toxicity, cell-based; details: read-out: Ratio IC50
[6] = test system: Plasmodium falciparum; assay: Antiplasmodial activity against intraerythrocytic Plasmodium falciparum 3D7 infected in human erythrocytes in fresh RPMI-1640 culture medium assessed as parasite growth inhibition after 96 hrs by microscopic analysis in presence of pantetheinase; assay type: functional, organism-based; details: 3D7, 96 h; summary of the method: as §1

SMILES	IC50 [1]	IC50 [2]	metabolised at 10 min, 200 µM [3]	IC50 [4]	selectivity ratio [5]	IC50 [6]
COc1cccc(CNC(=O)CCNC(=O)[C@H](O)C(C)(C)CO)c1	> 200 µM	> 200 µM	–	–	–	–
CC(C)CCNC(=O)CCCNC(=O)[C@H](O)C(C)(C)CO	–	8.9 µM	5%	–	–	–
CC(C)(CO)[C@@H](O)C(=O)NCCCC(=O)NCC1CC1	–	12 µM	5%	–	–	–
CC(C)(CO)[C@@H](O)C(=O)NCCCC(=O)NCC1CCCCC1	3.3 µM	2.1 µM	5%	113 µM	54	> 200 µM
CCSCCNC(=O)CCCNC(=O)[C@H](O)C(C)(C)CO	1.9 µM	2 µM	5%	> 200 µM	> 100	169 µM
CSCCCNC(=O)CCCNC(=O)[C@H](O)C(C)(C)CO	–	7.7 µM	5%	–	–	–
CC(C)(CO)[C@@H](O)C(=O)NCCCC(=O)NCCc1ccccc1	–	2.1 µM	5%	99 µM	47	139 µM
CC(C)(CO)[C@@H](O)C(=O)NCCCC(=O)NCc1ccccc1	4.7 µM	6.1 µM	5%	–	–	> 200 µM
COc1ccc(CNC(=O)CCCNC(=O)[C@H](O)C(C)(C)CO)cc1	10 µM	9.5 µM	5%	–	–	> 200 µM
COc1cccc(CNC(=O)CCCNC(=O)[C@H](O)C(C)(C)CO)c1	22 µM	21 µM	5%	–	–	> 200 µM
CC(C)(CO)[C@@H](O)C(=O)NCCCC(=O)NCc1ccc2c(c1)OCO2	–	2.4 µM	5%	23 µM	9	88 µM
CC(C)(CO)[C@@H](O)C(=O)NCCCC(=O)NCc1ccc(OC(F)(F)F)cc1	4.9 µM	6.3 µM	5%	–	–	> 200 µM
CC(C)(CO)[C@@H](O)C(=O)NCCCC(=O)NCc1ccc(C(F)(F)F)cc1	–	–	5%	–	–	–
CC(C)(CO)[C@@H](O)C(=O)NCCCC(=O)NCc1cccc(C(F)(F)F)c1	–	–	5%	–	–	–
CN(C)c1cccc2c(S(=O)(=O)NCCCCCNC(=O)CCCNC(=O)[C@H](O)C(C)(C)CO)cccc12	–	–	5%	–	–	–
COc1cccc(CNC(=O)CNC(=O)[C@H](O)C(C)(C)CO)c1	> 200 µM	> 200 µM	5%	–	–	–
CC(C)(CO)[C@@H](O)C(=O)NCC(=O)NCc1ccc2c(c1)OCO2	–	53 µM	5%	–	–	> 200 µM
CC(C)(CO)[C@@H](O)C(=O)NCC(=O)NCc1ccc(OC(F)(F)F)cc1	64 µM	71 µM	5%	–	–	> 200 µM
CC(C)(CO)[C@@H](O)C(=O)NCC(=O)NCc1ccc(C(F)(F)F)cc1	45 µM	48 µM	5%	–	–	57 µM
CC(C)(CO)[C@@H](O)C(=O)NCC(=O)NCc1cccc(C(F)(F)F)c1	116 µM	89 µM	5%	–	–	177 µM

SMILES	IC50 [1]	IC50 [2]	metabolised at 10 min, 200 µM [3]	IC50 [4]	selectivity ratio [5]	IC50 [6]
CN(C)c1cccc2c(S(=O)(=O)NCCCCCNC(=O)CNC(=O)[C@H](O)C(C)(C)CO)cccc12	–	155 µM	5%	–	–	157 µM
CCCCNC(=O)CCNC(=O)[C@H](O)C(C)(C)CO	–	> 200 µM	–	–	–	–
CCCCCCNC(=O)CCNC(=O)[C@H](O)C(C)(C)CO	0.55 µM	134 µM	–	–	–	–
CCCCCCCNC(=O)CCNC(=O)[C@H](O)C(C)(C)CO	–	> 200 µM	–	–	–	–
CC(C)CNC(=O)CCNC(=O)[C@H](O)C(C)(C)CO	1.1 µM	200 µM	–	–	–	–
CC(C)CCNC(=O)CCNC(=O)[C@H](O)C(C)(C)CO	–	> 200 µM	–	–	–	–
CC(C)(CO)[C@@H](O)C(=O)NCCC(=O)NCC1CC1	–	149 µM	–	–	–	–
CC(C)(CO)[C@@H](O)C(=O)NCCC(=O)NCC1CCCCC1	> 200 µM	> 200 µM	–	–	–	–
CCSCCNC(=O)CCNC(=O)[C@H](O)C(C)(C)CO	0.28 µM	87 µM	–	–	–	–
CSCCCNC(=O)CCNC(=O)[C@H](O)C(C)(C)CO	0.23 µM	143 µM	–	–	–	–
CC(C)(CO)[C@@H](O)C(=O)NCCC(=O)NCCc1ccccc1	0.02 µM	53 µM	–	–	–	–
CC(C)(CO)[C@@H](O)C(=O)NCCC(=O)NCc1ccccc1	> 200 µM	> 200 µM	–	–	–	–
COc1ccc(CNC(=O)CCNC(=O)[C@H](O)C(C)(C)CO)cc1	> 200 µM	> 200 µM	–	–	–	–
CC(C)(CO)[C@@H](O)C(=O)NCCC(=O)NCc1ccc2c(c1)OCO2	–	144 µM	–	–	–	–
CC(C)(CO)[C@@H](O)C(=O)NCCC(=O)NCc1ccc(OC(F)(F)F)cc1	136 µM	> 200 µM	–	–	–	–
CC(C)(CO)[C@@H](O)C(=O)NCCC(=O)NCc1ccc(C(F)(F)F)cc1	117 µM	107 µM	–	–	–	–
CC(C)(CO)[C@@H](O)C(=O)NCCC(=O)NCc1cccc(C(F)(F)F)c1	156 µM	> 200 µM	–	–	–	–
CN(C)c1cccc2c(S(=O)(=O)NCCCCCNC(=O)CCNC(=O)[C@H](O)C(C)(C)CO)cccc12	–	> 200 µM	–	–	–	–
CCCNC(=O)CCCNC(=O)[C@H](O)C(C)(C)CO	–	13 µM	5%	–	–	–
CCCCNC(=O)CCCNC(=O)[C@H](O)C(C)(C)CO	–	11 µM	25%	–	–	–

SMILES	IC50 [1]	IC50 [2]	metabolised at 10 min, 200 µM [3]	IC50 [4]	selectivity ratio [5]	IC50 [6]
CCCCCNC(=O)CCCNC(=O)[C@H](O)C(C)(C)CO	2.2 µM	3.9 µM	5%	192 µM	49	195 µM
CCCCCCNC(=O)CCCNC(=O)[C@H](O)C(C)(C)CO	14 µM	8 µM	5%	–	–	199 µM
CCCCCCCNC(=O)CCCNC(=O)[C@H](O)C(C)(C)CO	–	11 µM	5%	–	–	–
CC(C)CNC(=O)CCCNC(=O)[C@H](O)C(C)(C)CO	–	11 µM	5%	–	–	–
CCCNC(=O)CNC(=O)[C@H](O)C(C)(C)CO	–	13 µM	5%	–	–	–
CCCCNC(=O)CNC(=O)[C@H](O)C(C)(C)CO	–	5.3 µM	25%	–	–	–
CCCCCNC(=O)CNC(=O)[C@H](O)C(C)(C)CO	14 µM	7 µM	5%	–	–	142 µM
CCCCCCNC(=O)CNC(=O)[C@H](O)C(C)(C)CO	7.9 µM	4.7 µM	5%	126 µM	27	104 µM
CCCCCCCNC(=O)CNC(=O)[C@H](O)C(C)(C)CO	–	46 µM	5%	–	–	–
CC(C)CNC(=O)CNC(=O)[C@H](O)C(C)(C)CO	–	18 µM	5%	–	–	–
CC(C)CCNC(=O)CNC(=O)[C@H](O)C(C)(C)CO	–	12 µM	5%	–	–	–
CC(C)(CO)[C@@H](O)C(=O)NCC(=O)NCC1CC1	–	6.4 µM	5%	–	–	183 µM
CC(C)(CO)[C@@H](O)C(=O)NCC(=O)NCC1CCCCC1	140 µM	164 µM	5%	–	–	–
CCSCCNC(=O)CNC(=O)[C@H](O)C(C)(C)CO	11 µM	10 µM	5%	–	–	200 µM
CSCCCNC(=O)CNC(=O)[C@H](O)C(C)(C)CO	–	38 µM	5%	–	–	–
CC(C)(CO)[C@@H](O)C(=O)NCC(=O)NCCc1ccccc1	–	3.4 µM	5%	53 µM	16	135 µM
CC(C)(CO)[C@@H](O)C(=O)NCC(=O)NCc1ccccc1	127 µM	122 µM	5%	–	–	> 200 µM
COc1ccc(CNC(=O)CNC(=O)[C@H](O)C(C)(C)CO)cc1	71 µM	26 µM	5%	–	–	189 µM
CCCCCNC(=O)CCNC(=O)[C@H](O)C(C)(C)CO	7.5 µM	182 µM	–	–	–	–
CCCNC(=O)CCNC(=O)[C@H](O)C(C)(C)CO	–	199 µM	–	–	–	–
